# Test results: ChEMBL document CHEMBL1148771, “Design and synthesis of HIV-1 protease inhibitors incorporating oxazolidinones as P2/P2' ligands in pseudosymmetric dipeptide isosteres” (J Med Chem, 2007)
# pEC50, pKi: −log10 of the molar value.
# Experiments:
# [1] = Inhibition of HIV1 Protease M1 variant by FRET based assay; set-up: species or system Human immunodeficiency virus 1
# [2] = Inhibition of HIV1 Protease M2 variant by FRET based assay; set-up: species or system Human immunodeficiency virus 1
# [3] = Inhibition of HIV1 Protease M3 variant by FRET based assay; set-up: species or system Human immunodeficiency virus 1
# [4] = tested on: Human immunodeficiency virus 1; experiment: Antiviral activity against HIV1 infected MT4 cells by MTT method; type: functional, organism-based; conditions: Human immunodeficiency virus 1, MT4
# Summary of the method: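 HIV-1 4–3 (100 CCID50) infected MT-4 cells, washed in PBS, seeded at 4 × 10⁴ cells/well in RPMI with 10% FBS. Compound dilutions added in triplicate at 0.5% DMSO final, 5 days at 37 °C, 5% CO₂, mock-infected controls in parallel. MTT added for 4 h, formazan solubilized, absorbance read at 540/690 nm.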
# [5] = biological target: Protease (Human immunodeficiency virus 1, UniProt Q9YQ12); experiment: Inhibition of Wild type HIV1 Protease by FRET based assay
# Sequence of Protease (Q9YQ12 whole entry): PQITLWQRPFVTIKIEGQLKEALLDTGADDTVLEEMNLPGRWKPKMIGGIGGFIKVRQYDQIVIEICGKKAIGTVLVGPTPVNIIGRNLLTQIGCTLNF
Structure (SMILES),pKi [1],pKi [2],pKi [3],pEC50 [4],pKi [5]
CC(C)(C)NC(=O)[C@@H]1C[C@@H]2CCCC[C@@H]2CN1C[C@@H](O)[C@H](Cc1ccccc1)NC(=O)[C@H](CC(N)=O)NC(=O)c1ccc2ccccc2n1,7.05,8.99,7.11,8.00,–
CC(C)CN(C[C@@H](O)[C@H](Cc1ccccc1)NC(=O)O[C@H]1CCOC1)S(=O)(=O)c1ccc(N)cc1,9.82,9.68,8.85,7.40,–
COC(=O)N[C@H](C(=O)N[C@@H](Cc1ccccc1)C[C@H](O)[C@H](Cc1ccccc1)NC(=O)[C@@H]1CN(c2ccccc2)C(=O)O1)C(C)(C)C,6.88,7.85,6.41,5.99,8.45
Cc1cccc(C)c1OCC(=O)N[C@@H](Cc1ccccc1)C[C@H](O)[C@H](Cc1ccccc1)NC(=O)[C@@H]1CN(c2ccccc2)C(=O)O1,–,–,–,–,8.09
CC(=O)c1cccc(N2C[C@@H](C(=O)N[C@@H](Cc3ccccc3)[C@@H](O)C[C@H](Cc3ccccc3)NC(=O)COc3c(C)cccc3C)OC2=O)c1,–,–,–,–,7.45
O=C(N[C@@H](Cc1ccccc1)[C@@H](O)CN(Cc1ccc(-c2ccccn2)cc1)NC(=O)[C@@H]1CN(c2ccccc2)C(=O)O1)[C@@H]1CN(c2ccccc2)C(=O)O1,–,–,–,–,6.52
CC(=O)c1cccc(N2C[C@@H](C(=O)N[C@@H](Cc3ccccc3)[C@@H](O)CN(Cc3ccc(-c4ccccn4)cc3)NC(=O)[C@@H]3CN(c4cccc(C(C)=O)c4)C(=O)O3)OC2=O)c1,–,–,–,–,5.96
CC(=O)N[C@H](C(=O)N[C@@H](Cc1ccccc1)C[C@H](O)[C@H](Cc1ccccc1)NC(=O)[C@@H]1CN(c2ccc(F)c(F)c2)C(=O)O1)C(C)C,6.77,8.41,6.55,6.44,8.67
CC(C)[C@@H](C(=O)N[C@@H](Cc1ccccc1)C[C@H](O)[C@H](Cc1ccccc1)NC(=O)[C@@H]1CN(c2ccccc2)C(=O)O1)N1CCCNC1=O,6.76,7.86,6.73,5.92,–
Cc1cccc(C)c1OCC(=O)N[C@@H](Cc1ccccc1)[C@@H](O)C[C@H](Cc1ccccc1)NC(=O)[C@H]1CN(c2ccccc2)C(=O)O1,–,–,–,–,5.33
CC(=O)N[C@H](C(=O)N[C@@H](Cc1ccccc1)C[C@H](O)[C@H](Cc1ccccc1)NC(=O)[C@@H]1CN(c2ccccc2)C(=O)O1)C(C)C,7.29,8.51,6.95,6.10,–
CC(=O)c1ccc(N2C[C@@H](C(=O)N[C@@H](Cc3ccccc3)[C@@H](O)C[C@H](Cc3ccccc3)NC(=O)COc3c(C)cccc3C)OC2=O)cc1,–,–,–,–,7.40
Cc1cccc(C)c1OCC(=O)N[C@@H](Cc1ccccc1)[C@@H](O)C[C@H](Cc1ccccc1)NC(=O)[C@@H]1CN(c2ccccc2)C(=O)O1,6.44,7.74,6.35,–,8.14
CC(=O)N[C@H](C(=O)N[C@@H](Cc1ccccc1)C[C@H](O)[C@H](Cc1ccccc1)NC(=O)[C@@H]1CN(c2cccc(C(C)=O)c2)C(=O)O1)C(C)C,7.08,8.78,6.91,6.21,–
COC(=O)N[C@H](C(=O)NN(CC(C)C)C[C@H](O)[C@H](Cc1ccccc1)NC(=O)[C@@H]1CN(c2ccccc2)C(=O)O1)C(C)(C)C,6.64,7.41,6.26,–,8.15
COC(=O)N[C@H](C(=O)N[C@@H](Cc1ccccc1)[C@@H](O)CN(CC(C)C)NC(=O)[C@@H]1CN(c2ccccc2)C(=O)O1)C(C)(C)C,–,–,–,–,7.97
Cc1cccc(C)c1OCC(=O)N[C@@H](Cc1ccccc1)[C@@H](O)C[C@H](Cc1ccccc1)NC(=O)[C@@H]1CN(c2cccc(C(F)(F)F)c2)C(=O)O1,–,–,–,–,7.66
O=C(Cc1ccc2c(c1)OCO2)N[C@@H](Cc1ccccc1)[C@@H](O)C[C@H](Cc1ccccc1)NC(=O)[C@@H]1CN(c2ccccc2)C(=O)O1,–,–,–,–,6.18
O=C(N[C@@H](Cc1ccccc1)[C@@H](O)C[C@H](Cc1ccccc1)NC(=O)[C@@H]1CN(c2cccc(C(F)(F)F)c2)C(=O)O1)OCc1cccnc1,–,–,–,–,7.39
CC(=O)N[C@H](C(=O)N[C@@H](Cc1ccccc1)C[C@H](O)[C@H](Cc1ccccc1)NC(=O)[C@@H]1CN(c2cccc(C(F)(F)F)c2)C(=O)O1)C(C)C,–,–,–,–,8.58
COC(=O)N[C@H](C(=O)N[C@@H](Cc1ccccc1)[C@@H](O)CN(Cc1ccc(-c2ccccn2)cc1)NC(=O)[C@@H](NC(=O)OC)C(C)(C)C)C(C)(C)C [ATAZANAVIR],9.48,11.05,9.31,–,–
Cc1cccc(C)c1OCC(=O)N[C@@H](Cc1ccccc1)[C@@H](O)C[C@H](Cc1ccccc1)NC(=O)[C@H](C(C)C)N1CCCNC1=O [LOPINAVIR],8.21,10.40,9.05,8.00,–
